Legend:
Type in all cases: functional
Trichoderma viride [1] = experiment: Antifungal activity against Hypocrea rufa assessed as growth inhibition at 10 ppm after 4 days relative to untreated control; conditions: 96 h, read-out: GI
Outline: (§1)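 Fungal cultures kept on potato dextrose agar (PDA) and subcultured on fresh medium for 3 days before testing. PDA plates held kava lactones dissolved in water at 10 or 50 ppm. Plates were inoculated with plugs from the actively growing fungal margin and incubated at 25 °C for 4 days. Distilled-water controls. Completely randomized design, at least three replicates, ANOVA.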

Echinochloa crus-galli [2] = experiment: Herbicidal activity against Echinochloa crus-galli (barnyard grass) assessed as inhibition of shoot length at 1 ppm relative to untreated control
Outline: (§2)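 Pure reference kava lactones diluted to 1 and 10 ppm. Seeds were sterilized in 1% sodium hypochlorite for 30 min and rinsed in distilled water; germination >80%. Five replicates were incubated at 25 °C, 4000 lx, 8/16 h day/night, 75% humidity. Distilled-water controls. After 7 days, germinated seeds were counted and shoot and root lengths measured.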

Echinochloa crus-galli [3] = experiment: Herbicidal activity against Echinochloa crus-galli (barnyard grass) assessed as inhibition of germination at 10 ppm relative to untreated control; outline: as §2
Echinochloa crus-galli [4] = experiment: Herbicidal activity against Echinochloa crus-galli (barnyard grass) assessed as inhibition of germination at 1 ppm relative to untreated control; outline: as §2
Lactuca sativa [5] = experiment: Herbicidal activity against Lactuca sativa cv. Great Lakes 366 (lettuce) assessed as inhibition of root length at 10 ppm relative to untreated control; outline: as §2
Lactuca sativa [6] = experiment: Herbicidal activity against Lactuca sativa cv. Great Lakes 366 (lettuce) assessed as inhibition of root length at 1 ppm relative to untreated control; outline: as §2
Lactuca sativa [7] = experiment: Herbicidal activity against Lactuca sativa cv. Great Lakes 366 (lettuce) assessed as inhibition of shoot length at 10 ppm relative to untreated control; outline: as §2
Lactuca sativa [8] = experiment: Herbicidal activity against Lactuca sativa cv. Great Lakes 366 (lettuce) assessed as inhibition of shoot length at 1 ppm relative to untreated control; outline: as §2
Lactuca sativa [9] = experiment: Herbicidal activity against Lactuca sativa cv. Great Lakes 366 (lettuce) assessed as inhibition of germination at 10 ppm relative to untreated control; outline: as §2
Lactuca sativa [10] = experiment: Herbicidal activity against Lactuca sativa cv. Great Lakes 366 (lettuce) assessed as inhibition of germination at 1 ppm relative to untreated control; outline: as §2
Fusarium solani [11] = experiment: Antifungal activity against Fusarium solani assessed as growth inhibition at 10 ppm after 4 days relative to untreated control; conditions: 96 h, read-out: GI; outline: as §1
[12] = tested on: Colletotrichum gloeosporioides; experiment: Antifungal activity against Colletotrichum gloeosporioides assessed as growth inhibition at 50 ppm after 4 days relative to untreated control; conditions: 96 h, read-out: GI; outline: as §1
[13] = tested on: Colletotrichum gloeosporioides; experiment: Antifungal activity against Colletotrichum gloeosporioides assessed as growth inhibition at 10 ppm after 4 days relative to untreated control; conditions: 96 h, read-out: GI; outline: as §1
Echinochloa crus-galli [14] = experiment: Herbicidal activity against Echinochloa crus-galli (barnyard grass) assessed as inhibition of root length at 10 ppm relative to untreated control; outline: as §2
Echinochloa crus-galli [15] = experiment: Herbicidal activity against Echinochloa crus-galli (barnyard grass) assessed as inhibition of root length at 1 ppm relative to untreated control; outline: as §2
Echinochloa crus-galli [16] = experiment: Herbicidal activity against Echinochloa crus-galli (barnyard grass) assessed as inhibition of shoot length at 10 ppm relative to untreated control; outline: as §2
Trichoderma viride [17] = experiment: Antifungal activity against Hypocrea rufa assessed as growth inhibition at 50 ppm after 4 days relative to untreated control; conditions: 96 h, read-out: GI; outline: as §1
Fusarium oxysporum [18] = experiment: Antifungal activity against Fusarium oxysporum assessed as growth inhibition at 50 ppm after 4 days relative to untreated control; conditions: 96 h, read-out: GI; outline: as §1
Fusarium oxysporum [19] = experiment: Antifungal activity against Fusarium oxysporum assessed as growth inhibition at 10 ppm after 4 days relative to untreated control; conditions: 96 h, read-out: GI; outline: as §1
Fusarium solani [20] = experiment: Antifungal activity against Fusarium solani assessed as growth inhibition at 50 ppm after 4 days relative to untreated control; conditions: 96 h, read-out: GI; outline: as §1

Row | SMILES | inhibition of growth at 10 ppm (Trichoderma viride [1]) | inhibition at 1 ppm (Echinochloa crus-galli [2]) | inhibition at 10 ppm (Echinochloa crus-galli [3]) | inhibition at 1 ppm (Echinochloa crus-galli [4]) | inhibition at 10 ppm (Lactuca sativa [5]) | inhibition at 1 ppm (Lactuca sativa [6]) | inhibition at 10 ppm (Lactuca sativa [7]) | inhibition at 1 ppm (Lactuca sativa [8]) | inhibition at 10 ppm (Lactuca sativa [9]) | inhibition at 1 ppm (Lactuca sativa [10]) | inhibition of growth at 10 ppm (Fusarium solani [11]) | inhibition of growth at 50 ppm [12] | inhibition of growth at 10 ppm [13] | inhibition at 10 ppm (Echinochloa crus-galli [14]) | inhibition at 1 ppm (Echinochloa crus-galli [15]) | inhibition at 10 ppm (Echinochloa crus-galli [16]) | inhibition of growth at 50 ppm (Trichoderma viride [17]) | inhibition of growth at 50 ppm (Fusarium oxysporum [18]) | inhibition of growth at 10 ppm (Fusarium oxysporum [19]) | inhibition of growth at 50 ppm (Fusarium solani [20])
1 | COc1cc(/C=C/c2ccccc2)oc(=O)c1 [DESMETHOXYYANGONIN] | 0% | 31.7% | 60% | 43.3% | 63.3% | 50.3% | 82.4% | 74.9% | 59.2% | 48.1% | 27.4% | 22.2% | 0% | 51.3% | 46.4% | 59.9% | 0% | 24.6% | 11.6% | 33.9%
2 | COC1=CC(=O)O[C@@H](CCc2ccccc2)C1 [DIHYDROKAWAIN] | 0% | 56.6% | 50% | 46.7% | 15.6% | – | 74.3% | – | 25.9% | – | 0% | 33.3% | 0% | 58.9% | 53.1% | 61.2% | 16.2% | 21.7% | 10.1% | 38.7%
3 | COC1=CC(=O)O[C@@H](CCc2ccc3c(c2)OCO3)C1 [DIHYDROMETHYSTICIN] | 0% | 48.6% | 56.7% | 50% | 74.8% | – | 76.5% | – | 89.9% | – | 40.3% | 27.8% | 0% | 48.2% | 32.1% | 55.6% | 0% | 31.9% | 18.8% | 48.4%
4 | COC1=CC(=O)O[C@@H](/C=C/c2ccccc2)C1 [KAVAIN] | 0% | – | 46.7% | 46.7% | 62.6% | 59.9% | 86.1% | 75.9% | 59.2% | 51.9% | 29% | 0% | 0% | 46.9% | 39.7% | 47.6% | 0% | 17.4% | 0% | 29%
5 | COC1=CC(=O)O[C@@H](/C=C/c2ccc3c(c2)OCO3)C1 [METHYSTICIN] | 0% | 55% | 60% | 50% | 53.1% | 61.2% | 73.3% | 71.1% | 55.6% | 48.1% | 37.1% | 0% | 0% | 83.9% | 75.4% | 56% | 0% | 36.2% | 11.6% | 33.9%
6 | COc1ccc(/C=C/c2cc(OC)cc(=O)o2)cc1 [YANGONIN] | – | 53.1% | 56.7% | 56.7% | 68% | 36.1% | 78.6% | 63.1% | 59.2% | 44.4% | – | 0% | – | 43.8% | 42.9% | 58.2% | 0% | 39.1% | – | 41.9%

Reference: ChEMBL document CHEMBL3046625, “Herbicidal and Fungicidal Activities of Lactones in Kava (Piper methysticum)” (2006)
